Reference: PMC7580710 (Pharmacology Research & Perspectives, 2020)
Peptide text beside a SMILES is read from it. * marks the point of attachment. Lauroyl = CCCCCCCCCCCC(=O)*

Assays:
[1] = Urinary excretion; format: in vivo, Sprague Dawley rats; conditions: rat, i.v., urine from bladder
[2] = cited from earlier work
[3] = 3 hours, or 1, 2, 3, and 7 days after injection; cited from earlier work
[4] = Plasma pharmacokinetics after intravenous; format: in vivo, Sprague Dawley rats; conditions: rat, 2.5 mg i.v., plasma sampled for 3 days
Method in brief: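 Adult male Sprague Dawley rats (350-400 g) under isoflurane (5% induction, 1%-3% maintenance) got one internal jugular injection. Blood was taken by terminal cardiac puncture from 0 to 72 h (N = 3 per time) and plasma separated cold. Levels were measured in duplicate by LC-MS/MS after protein precipitation with analog internal standard (curve 1.0-500 ng/mL). Data were fitted with a three-compartment naïve-pooled model, extended least-squares, variance-weighted.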

SMILES: CCCCCCCCCCCC(=O)NCCCC[C@H](NC(=O)[C@@H](NC(=O)[C@@H](NC(=O)[C@H](C)NC(=O)[C@H](C)NC(=O)[C@H](CCCCN)NC(=O)[C@H](CCCCN)NC(=O)[C@H](CS)NC(=O)[C@H](CCCCN)NC(=O)[C@@H]1CCCN1C(=O)[C@H](CC(C)C)NC(=O)[C@@H](NC(=O)[C@H](Cc1c[nH]c2ccccc12)NC(=O)[C@H](CC(C)C)NC(=O)[C@@H](N)CCCCN)C(C)C)C(C)C)C(C)C)C(N)=O [collagen‐targeted PA] (H-KLWVLPKCKKAAVVK(Lauroyl)-NH2)
- presence of the target peptide in urine by LC-MS/MS [1]: did not show the presence of the target peptide
- CAC for this fiber [2]: below 1 µM
- critical aggregation concentration (CAC) ([2]; collagen-targeted PA with Alexa Fluor 546, nanofibers at neutral pH): < 300 nM
- liver function profiles, coagulation panel, or chemistry panel [3]: no change
- observed terminal half-life (not to be interpreted as elimination half-life) [4]: 42.6 h
